Source: PubChem BioAssay (The Scripps Research Institute Molecular Screening Center)
Hits are enriched below; roughly 4% of the tested compounds scored in any of these assays.
OX1R antag-1 – antagonists of human orexin 1 receptor (OX1R); O43613; OX1R-expressing cells, FRET antagonist read-out; inhibition, % at 6.6 µM; 330,000 compounds, 1.8% hits; in the data active means inhibition mostly above about 38%, no sharp cut-off; inactive means mostly below about 40%;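 further: 0% = agonist challenge alone and 100% = reference antagonist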
Target sequence (O43613 whole entry, looked up): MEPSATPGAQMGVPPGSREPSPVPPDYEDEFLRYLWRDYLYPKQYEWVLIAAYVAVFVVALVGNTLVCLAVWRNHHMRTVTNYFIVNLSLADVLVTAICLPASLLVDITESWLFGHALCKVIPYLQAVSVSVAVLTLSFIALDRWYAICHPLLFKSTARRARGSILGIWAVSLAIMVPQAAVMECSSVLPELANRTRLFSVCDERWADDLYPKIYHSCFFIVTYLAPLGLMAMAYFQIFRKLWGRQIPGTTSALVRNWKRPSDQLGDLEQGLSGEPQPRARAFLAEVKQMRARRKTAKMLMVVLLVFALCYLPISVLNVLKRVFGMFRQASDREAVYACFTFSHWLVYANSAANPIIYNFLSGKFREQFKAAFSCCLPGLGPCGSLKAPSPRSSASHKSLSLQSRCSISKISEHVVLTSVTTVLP
TAAR1 agonist – human TAAR1 agonism; Q96RJ0; CHO RD-HGA16 TAAR1, Fluo-8 calcium fluorescence; vehicle wells 0%, saturating PEA agonist 100%; activation, % at 3 µM; 360,000 compounds, 0.99% hits;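 active means activation above the mean activation of all test compounds in the run plus 3 SD, cut at about 38% in these data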
Target sequence (Q96RJ0 whole entry, looked up): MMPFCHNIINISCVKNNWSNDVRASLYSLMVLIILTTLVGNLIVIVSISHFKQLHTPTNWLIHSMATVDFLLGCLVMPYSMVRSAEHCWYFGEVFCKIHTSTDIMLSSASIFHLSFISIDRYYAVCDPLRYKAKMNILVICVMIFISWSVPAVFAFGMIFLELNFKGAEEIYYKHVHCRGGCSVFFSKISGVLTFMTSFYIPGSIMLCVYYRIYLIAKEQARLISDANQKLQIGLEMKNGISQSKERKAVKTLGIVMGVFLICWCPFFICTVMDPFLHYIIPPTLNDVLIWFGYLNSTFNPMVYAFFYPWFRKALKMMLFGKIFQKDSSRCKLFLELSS
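Assay system – CHO-derived RD-HGA16 cells with stable Gα16 and human TAAR1 · Compound dosing – one-point dosing at 3 µM (nominal) · Incubation – 17-24 h seeding, 75 min 37 °C dye, 30 min RT · Measured by – kinetic Fluo-8 calcium fluorescence · Control set – DMSO vehicle as 0%, PEA at EC100 as 100% · Repeats – single well for each compound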
TAAR1 antagonist – human TAAR1 antagonism; CHO RD-HGA16 TAAR1, Fluo-8 calcium fluorescence, antagonist; 360,000 compounds, 1.5% hits; AID 624466; inhibition, % at 3 µM; Q96RJ0;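 active means inhibition above a per-plate cutoff, the mean inhibition of test compounds on that plate plus 3 SD, cut at about 49% in these data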;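 further: 0% = DMSO plus EC80 beta-PEA response and 100% = DMSO alone without agonist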
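Assay system: RD-HGA16 CHO cells with stable hTAAR1 and Gα16 / Reagent: EC80 β-phenethylamine stimulus / Doses: 3 µM, single point / Timing: dye loading 75 min at 37 °C, then 30 min room temperature / Measured by: Fluo-8 intracellular calcium dye fluorescence, real-time kinetic reads / Controls: vehicle wells and EC80 agonist wells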
OX1R antag-2 – antagonists of human orexin 1 receptor; O43613; CHO/OX1R cells, Fluo-8 calcium fluorescence, orexin A; inhibition, % at 5 µM; 330,000 compounds, 0.43% hits;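 active means inhibition above its plate's threshold, mean inhibition of all tested compounds on the plate plus 3 SD, cut at about 37% in these data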;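 further: 0% = orexin A challenge wells and 100% = SB-334867-A antagonist wells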
CHO parental Ca – counter-screen: ATP calcium response change in parental CHO cells; parental CHO-K1, ATP-induced calcium, Fluo-8 fluorescence; inhibition, % at 5.6 µM; 330,000 compounds, 0.63% hits;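 active means inhibition above that plate's mean sample inhibition plus 3 SD, cut at about 26% in these data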;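 further: 0% = ATP-challenged DMSO wells and 100% = DMSO wells without ATP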
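Material – parental CHO cells · Reagent – ATP stimulus · Compound – single nominal dose of 5.6 µM per compound · Detection – Fluo-8 fluorescence · Read-out basis – percent inhibition of calcium signal · Controls – ATP-challenged DMSO wells low, unchallenged DMSO wells high · Repeats – no replicates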
TAAR1 nonsel count – nonselective antagonism, TAAR1 counter-screen; shares compounds with TAAR1 antagonist; counterscreen cell line, calcium fluorescence, antagonist mode; inhibition, % at 3 µM; 2,400 compounds, 77% hits; AID 651780; in the data active means inhibition above about 22%;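 further: CHO-Ga16 host cells stimulated with ATP at an EC80 level; 0% = agonist EC80 plus vehicle and 100% = vehicle without agonist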
TAAR1 antag conf – confirmation of human TAAR1 antagonists; 2,400 compounds, 40% hits; TAAR1-expressing cells, fluorescence antagonist read-out; inhibition, % at 3 µM; AID 651785; shares compounds with TAAR1 antagonist; in the data active means inhibition above about 49%;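 further: CHO-Ga16 host cells challenged with agonist PEA near its EC80; 0% = agonist at EC80 plus vehicle and 100% = vehicle with no agonist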
Ga16 nonsel ag – counter-screen for TAAR1 antagonists: nonselective Ga16 agonists; shares compounds with TAAR1 antagonist; Ga16-expressing cells, calcium fluorescence, agonist counterscreen; activation, % at 3 µM; 2,400 compounds, 18% hits; in the data active means activation above about 12%;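 further: 0% = vehicle wells and 100% = saturating stimulus response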
TAAR1 ag counter – counter-screen for human TAAR1 antagonists: TAAR1 agonists. activation, % at 3 µM. 2,400 compounds, 2% hits. hTAAR1 cell line, fluorescence activation, agonist mode. shares compounds with TAAR1 antagonist; in the data active means activation above about 37%;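 further: CHO cells stably expressing TAAR1 with calcium dye readout; 0% = DMSO vehicle and 100% = full agonist response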
Active calls of the source: *; . = not tested or not shown.

SMILES	OX1R antag-1	TAAR1 agonist	TAAR1 antagonist	OX1R antag-2	CHO parental Ca	TAAR1 nonsel count	TAAR1 antag conf	Ga16 nonsel ag	TAAR1 ag counter
Cn1cncc1C#Cc1c(-c2ccc(S(C)(=O)=O)cc2)sc2ccccc12	2.7	10.9	60.8*	18.5	-7.8	32.5*	35.2	6.2	0.9
O=C(CN(c1cccc(Cl)c1)S(=O)(=O)c1ccc(Cl)cc1)NCc1ccccn1	15.9	-1.0	-37.5	-15.7	-20.3	.	.	.	.
C=CC[C@@H](CC(=O)N(CCO)Cc1ccccc1)C(=O)NC[C@H](OC(=O)[C@@H](CC=C)Cc1ccc(F)cc1)c1ccccc1	33.7	20.2	89.3*	39.9	-13.3	36.0*	63.2*	9.3	10.3
COc1ccc([C@H]2CC(=O)C=C(c3ccc(CNC(=O)OC(C)(C)C)cc3)C2)cc1	8.2	19.0	83.2*	39.5	30.8	47.0*	67.9*	11.7*	7.8
CCOc1cc(C(=S)N2CCOCC2)ccc1OC(=O)c1cccc(C)c1	47.1	9.3	66.5*	5.8	-9.2	31.2*	47.9	5.3	1.5
COc1ccc(-c2cc(C(=O)N3CCN(c4ccccc4O)CC3)c3ccccc3n2)cc1OC	26.1	10.9	74.0*	-8.5	-19.9	26.4*	46.5	8.3	6.3
Cc1ccccc1NC(NC(=O)c1cccs1)C(Cl)(Cl)Cl (stereo not given)	41.6	13.4	52.1*	-20.3	-16.1	20.4	38.3	13.3*	15.7
Cc1cccc(NC(=O)C2C(c3ccccc3)C2(Cl)Cl)c1 (stereo not given)	27.1	0.8	-12.5	-7.3	17.3	.	.	.	.
CCOc1ccc(OCC)c(NC(=O)Nc2ccc3c(c2)N(C)C(=O)CS3)c1	16.4	3.8	56.1*	-27.7	-17.0	22.1*	27.6	5.2	-0.5
Cc1ccc(C(=O)NCC(=O)OCC(=O)N(CC(C)C)c2c(N)n(Cc3ccccc3)c(=O)[nH]c2=O)s1	.	0.0	-1.8	.	.	.	.	.	.
COc1ccc(N(C)S(=O)(=O)c2cccc(C(=O)Nc3ccc(OC)nc3)c2)cc1	17.2	17.9	62.0*	4.2	0.9	31.0*	43.1	10.6	5.6
C#CCOCCOCCOCCNc1nc(N2CCN(C(=O)CCCCCCCCCCNC(=O)Cn3cc(C[C@@H](C)O)nn3)CC2)nc(N2CCN(C(=O)CCCCCCCCCCNC(=O)[C@@H]([C@H](C)CC)n3cc(CCCCCN)nn3)CC2)n1	-12.1	.	.	8.0	-9.8	.	.	.	.
CN(C)c1cccc(C(=O)N/N=C/c2ccsc2)c1	12.2	6.4	0.4	-2.6	-0.9	.	.	.	.
CC(C)(C)c1ccc(CN2N=C(/C=C/c3ccccc3)CCC2=O)cc1	1.1	4.2	-4.6	-33.2	-17.1	.	.	.	.
CCN(CC)C(=O)c1cccc(-c2csc(C(C)(O)c3cccc(F)c3)n2)c1 (stereo not given)	.	11.3	80.5*	.	.	42.6*	56.9*	12.0*	10.5
COc1ccc(CN(C(=O)CSc2nnc(-c3ccc(F)cc3)o2)c2ccc(F)cc2)cc1	22.8	-0.3	-33.9	-8.6	-6.3	.	.	.	.
Cc1nn(-c2ccccc2)c(Cl)c1/C=N/NC(=O)CCNc1n[nH]c(=O)[nH]c1=O	13.4	.	.	0.8	-6.8	.	.	.	.
CCN1C(=O)[C@H]2[C@@H](c3ccc(-c4ccc(F)cc4)cc3)N[C@@](CC(C)C)(C(=O)OC)[C@H]2C1=O	18.0	2.5	0.5	-24.3	-15.8	.	.	.	.
Cc1ccc(NC(=O)C2CCN(C(=O)c3ccccc3C)CC2)nc1	12.1	3.1	-14.1	-29.0	15.7	.	.	.	.
O=C(NCc1ccccc1)[C@H]1CCCN1C(=O)[C@H]1CCCN1C(=O)c1cccc(Cl)c1	.	0.1	-21.8	.	.	.	.	.	.
CCCCCCC12C(=Cc3cc4c(cc31)OCCO4)c1cc(OC)c(OC)cc1C(CC(=O)O)N2C(=O)OC (stereo not given)	.	2.4	9.9	.	.	.	.	.	.
Cc1ccc(-c2cc(C(=O)N3CCN(c4ccc(O)cc4)CC3)c3ccccc3n2)cc1	-4.1	14.2	64.7*	-11.2	-15.4	34.8*	43.3	9.9	8.3
Cc1cccc(NC(=O)c2cc(-c3ccco3)nc3ccccc23)n1	44.9	17.8	54.9*	-24.0	-6.5	27.3*	49.9*	6.9	4.9
COc1ccc(-c2c(C)nc3c(-c4ccccn4)cnn3c2N)cc1	.	10.7	66.6*	.	.	24.1*	62.2*	9.6	12.3
COc1ccc(SCC(=O)c2cc(C)c(OC(=S)N(C)C)c(C)c2)cc1	31.8	8.3	73.7*	-6.5	35.1	31.0*	46.3	4.4	5.5
SMILES	OX1R antag-1	TAAR1 agonist	TAAR1 antagonist	OX1R antag-2	CHO parental Ca	TAAR1 nonsel count	TAAR1 antag conf	Ga16 nonsel ag	TAAR1 ag counter
COc1ccc(C2CC(=O)C(c3ccc(C(F)(F)F)cc3)=CN2Cc2ccccc2)cc1 (stereo not given)	.	2.2	-36.6	.	.	.	.	.	.
C(=C\c1ccccc1)/CSc1nnc(-c2ccccc2)n1Cc1ccco1	8.8	-2.9	5.0	4.0	-8.3	.	.	.	.
Cc1cc(C(=O)COc2ccccc2C(N)=O)c(C)n1C	9.5	3.5	-7.7	-15.8	-4.7	.	.	.	.
C=CC[C@@H](CC(=O)N(CCO)Cc1ccccc1)C(=O)NC[C@@H](OC(=O)[C@@H](CC=C)CC(=O)OC(C)(C)C)c1ccccc1	5.6	16.6	58.9*	-5.8	-30.1	29.2*	39.2	7.6	9.9
Cc1ccc(-c2cc(C(=O)N(C)CC(=O)Nc3ccccc3Br)c3ccccc3n2)o1	11.9	14.3	66.4*	-31.1	-7.9	34.0*	49.6*	11.9*	13.2
Cc1ccc(C)c(N2CCN(C(=O)CCc3nc(-c4ccccc4F)no3)CC2)c1	19.2	7.7	63.9*	7.7	-13.8	18.4	40.4	7.1	10.1
NC(=O)c1ncn([C@@H]2O[C@H](C(=O)N3CCCN(Cc4ccccc4F)CC3)[C@@H](O)[C@H]2O)n1	.	2.4	-21.6	.	.	.	.	.	.
Cn1c(C(=O)Nc2ccc3c(c2)OCCO3)cc2c(=O)n(C)c3ccccc3c21	34.8	3.4	51.7*	-30.2	-19.0	10.0	34.8	7.9	12.5
Cc1ccc(NC(=O)N2CC(C)OC(C)C2)cc1[N+](=O)[O-] (stereo not given)	.	12.4	9.4	.	.	.	.	.	.
Cc1ccc2nc(-c3ccc(NC(=O)CSc4nc(N)cc(=O)[nH]4)cc3)sc2c1	12.4	-0.1	103.3*	12.0	-1.1	11.4	-0.1	2.1	3.2
O=C1c2ccccc2-c2onc3c(N4CCN(CCO)CC4)cc(N4CCN(C(=O)c5ccco5)CC4)c1c23	38.9	4.1	-1.6	-21.8	-16.1	.	.	.	.
COC(=O)c1ccccc1NC(=S)N(Cc1ccc2c(c1)OCO2)Cc1cc2cc(OC)ccc2[nH]c1=O	28.3	2.8	53.2*	-19.1	-16.9	15.1	27.4	6.4	9.1
CC(=O)CCc1ccc(OCCCOc2cccc3cccnc23)cc1	20.7	15.1	68.2*	-21.8	-2.5	31.5*	45.6	11.4	18.3
CCCOC1CCCN(C(=O)c2cc(COc3c(F)cccc3F)on2)C1 (stereo not given)	22.2	-2.2	-23.2	-15.1	-8.6	.	.	.	.
